High-throughput results: PubChem BioAssay, Broad Institute
Rows were chosen to be rich in hits. Some 5.8% of all compounds tested hit in one or more screens of this group.
IDH1 R132H inh = inhibitors of IDH1 R132H reductase, primary screen, biochemical, plate reader, single point. Isocitrate dehydrogenase [NADP] cytoplasmic (Homo sapiens), O75874. diaphorase/resazurin fluorescence, 60 min. inhibition, % at 10 µM. 0.18% of 70,000 active. AID 624101, 2012; in the data active = inhibition above about 34%; inconclusive = no clear call, values can overlap the other calls; inactive = below about 11%;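 note: 0% = DMSO and 100% = no enzyme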
T cruzi growth-1 = T. cruzi intracellular proliferation inhibitors, primary screen, cell-based, beta-gal Tulahuen parasites, NIH3T3 host, luminescence; T. cruzi beta-gal in NIH3T3, GalScreen luminescence, 90 h; inhibition, % at 8.34 µM; 5.9% of 77,000 active;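 active = mean inhibition above about 93%, with at least 55% of replicates each passing it, limit read from the data, passing the limit was not always enough; inconclusive = only one of those two conditions holds; inactive = neither condition holds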
KDM4C inh = inhibitors of GASC-1 (KDM4C) histone demethylase, primary screen, biochemical, single concentration HTS. GST-KDM4C 2-372, H3K9me3 peptide, LANCE TR-FRET. 0.15% of 96,000 active. inhibition, % at 12.5 µM. Lysine-specific demethylase 4C (Homo sapiens), Q9H3R0;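 active = mean replicate inhibition above about 25%, with at least 55% of replicates also reaching it, limit read from the data, passing the limit was not always enough; inconclusive = only one of those two conditions met; inactive = neither condition met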
Target sequence (Q9H3R0 2-372 limits assumed): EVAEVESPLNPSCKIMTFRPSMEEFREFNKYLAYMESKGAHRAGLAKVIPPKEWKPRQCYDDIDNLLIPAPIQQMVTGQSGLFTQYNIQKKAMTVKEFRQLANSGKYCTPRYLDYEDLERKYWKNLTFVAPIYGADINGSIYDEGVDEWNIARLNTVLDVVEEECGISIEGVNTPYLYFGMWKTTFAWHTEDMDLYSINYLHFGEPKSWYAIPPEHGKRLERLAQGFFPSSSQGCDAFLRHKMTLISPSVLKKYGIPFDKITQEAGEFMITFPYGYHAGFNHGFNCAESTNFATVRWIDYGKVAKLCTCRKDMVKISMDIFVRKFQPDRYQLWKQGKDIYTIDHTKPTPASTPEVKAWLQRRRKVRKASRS
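Material: N-terminal GST-fused human GASC-1 (KDM4C) fragment, residues 2-372. Input: 10 nM enzyme. Incubation: enzyme reaction 30 min, then detection 60 min, both room temperature. Doses: one test concentration per compound. Read-out basis: inhibition from TR-FRET ratio decrease. Detection: LANCE TR-FRET, excitation 340 nm, emissions 618 and 671 nm.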
Pf Dd2 growth = P. falciparum Dd2 growth inhibitors, primary screen, SYBR Green fluorescence, single dose replicates; 72 h; stronger effect = lower value; 2.3% of 94,000 active; activity change, % at 10 µM; AID 1159554, 2015; in the data active = activity change below about -80%; inconclusive = no clear call, values can overlap the other calls
T cruzi growth-2 = T. cruzi intracellular proliferation inhibitors, confirmation, cell-based, NIH3T3 host, beta-gal parasite, luminescence, cherry-pick. shares compounds with T cruzi growth-1. 72% of 5,600 active. inhibition, % at 8.35 µM. T. cruzi beta-gal in NIH3T3, GalScreen luminescence, 90 h;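 active = mean replicate inhibition above about 95% and at least 55% of replicates individually reaching it, limit read from the data; inconclusive = only one of the two criteria is met; inactive = neither criterion is met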
T cruzi growth-3 = inhibitors of intracellular T. cruzi replication, confirmation, NIH3T3 host cells, beta-gal parasites, cherry-pick, set 2; inhibition, % at 2.09 µM; 21% of 5,600 active; shares compounds with T cruzi growth-1; T. cruzi beta-gal in NIH3T3, GalScreen luminescence, 90 h;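 active = mean inhibition above about 95%, with at least 55% of replicates also reaching it, limit read from the data; inconclusive = meets just one of the two conditions; inactive = meets neither condition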;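 note: plate controls were neutral control median for no effect and positive control median for full effect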
NIH3T3 tox = cytotoxicity in mouse NIH/3T3 fibroblasts, confirmation, cytotoxicity control for T. cruzi proliferation inhibitor project, cell-based, cherry-pick, single point | AID 651742, 2012 | NIH/3T3 viability, CellTiter-Glo ATP luminescence, 90 h | 14% of 5,600 active | shares compounds with T cruzi growth-1 | cytotoxicity (signal decrease), % at 8.35 µM;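 active = mean signal decrease across replicates above about 35% based on untreated-well scatter, with enough replicates individually passing, limit read from the data; inconclusive = no rule stated though some were filed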;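 note: 0% = median of neutral control wells and 100% = median of positive control wells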
3T3 cytotox 2 = NIH/3T3 fibroblast cytotoxicity, confirmation, cytotoxicity control, cell-based, cherry-pick, single point, set 2 | shares compounds with T cruzi growth-1 | NIH/3T3 viability, CellTiter-Glo ATP luminescence, 90 h | inhibition, % at 24.9 µM | 56% of 5,600 active;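 active = mean loss of cell viability signal at or above a set limit, and enough replicates individually reaching it; inconclusive = meets only the mean limit or only the replicate share; inactive = meets neither condition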;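 note: 0% = median of neutral control wells and 100% = median of positive control wells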
The depositor's hits bear a star; ? = inconclusive; / = no result given.

SMILES	IDH1 R132H inh	T cruzi growth-1	KDM4C inh	Pf Dd2 growth	T cruzi growth-2	T cruzi growth-3	NIH3T3 tox	3T3 cytotox 2
COc1ccc(NC(=O)N[C@@H]2CC[C@H](CCNC(=O)c3cc(Cl)cc(Cl)c3)O[C@@H]2CO)cc1	-0.3	13.4	0.2	-29.3	/	/	/	/
CO[C@H](CN(C)C(=O)C1CC1)[C@@H](C)CN(C(=O)Nc1ccc(C(F)(F)F)cc1)[C@@H](C)CO	0.1	37.3	0.2	-0.6	/	/	/	/
C[C@H](CO)N1C[C@H](C)[C@@H](CN(C)Cc2ccc(C(F)(F)F)cc2)Oc2ccc(NS(C)(=O)=O)cc2CC1=O	2.2	118.1*	-0.5	1.1	109.4*	103.4*	-0.9	47.3*
CCS(=O)(=O)N1CCCCN2[C@@H](CO)[C@H](c3ccc(C#Cc4ccccc4OC)cc3)[C@@H]2C1	/	114.2*	-2.2	-14.6	110.4*	94.8	24.8	82.6*
COc1ccc(CN(C)C[C@H]2OCCCC[C@H](C)Oc3ccc(NC(=O)Nc4ccc5c(c4)OCO5)cc3C(=O)N([C@H](C)CO)C[C@H]2C)cc1	/	105.3*	2.4	-75.4	?	?	21.7	78.2*
Cc1noc(C)c1S(=O)(=O)N(C)C[C@@H]1OCCCC[C@@H](C)Oc2ccc(NS(=O)(=O)c3ccc(Cl)cc3)cc2C(=O)N([C@H](C)CO)C[C@@H]1C	/	38.4	2.9	-3.1	/	/	/	/
Cc1noc(C)c1NC(=O)Nc1ccc2c(c1)C(=O)N(C)[C@H]1CC[C@@H](CC(=O)N[C@H]3CCN(Cc4ccccc4)C3)O[C@H]1CO2	/	117.0*	0.5	2.2	88.0	43.0	-4.6	-13.9
C[C@@H](NC(=O)C[C@H]1CC[C@@H](NC(=O)CN2CCOCC2)[C@H](CO)O1)c1ccccc1	0.3	-22.6	0.1	0.7	/	/	/	/
Cc1cc(C)nc(SCC(=O)c2cc(C(C)(C)C)c(O)c(C(C)(C)C)c2)n1	0.1	/	/	/	/	/	/	/
CC(C)CC#Cc1ccc([C@@H]2[C@@H](CO)N3CCCCN(C(=O)Nc4ccccc4)C[C@@H]23)cc1	/	111.2*	-1.0	9.3	96.6*	93.5	30.2	102.7*
C[C@@H]1CN([C@H](C)CO)C(=O)c2cc(NC(=O)Nc3ccc(C(F)(F)F)cc3)ccc2O[C@H]1CN(C)S(=O)(=O)c1cccs1	/	-26.9	-0.7	0.4	/	/	/	/
CCCC#Cc1ccc([C@H]2[C@@H](CO)N3CCCCN(C(=O)c4ccc5c(c4)OCO5)C[C@H]23)cc1	/	117.4*	-0.4	-39.2	103.8*	78.6	51.2*	103.2*
CNC[C@H]1OCc2cn(nn2)CCCC(=O)N([C@H](C)CO)C[C@H]1C	-0.7	?	3.7	5.0	59.2	-4.6	-8.2	0.3
CN(C)C(=O)c1cccc(-c2ccc([C@H]3[C@@H](CO)N4CCCCN(Cc5cccnc5)C[C@H]34)cc2)c1	/	?	-0.8	3.0	107.2*	87.5	2.4	-16.1
O=S(=O)(c1ccccc1)N1CCCCN2[C@H](CO)[C@@H](c3ccc(-c4ccccc4)cc3)[C@@H]2C1	/	49.5	0.5	4.9	/	/	/	/
O=C(C1CCC1)N1CCCCN2[C@@H](CO)[C@@H](c3ccc(-c4ccncc4)cc3)[C@@H]2C1	/	109.2*	-0.7	7.2	105.0*	86.5	20.2	50.8*
